Test results reported in ChEMBL document CHEMBL4651341, “The discovery of a novel series of compounds with single-dose efficacy against juvenile and adult Schistosoma species” (PLoS Negl Trop Dis, 2021).

Columns and labels:
Schistosoma mansoni [1] = experiment: Concentration required to kill 50% of 21 day old worms 5 days after drug treatment.; format: functional, organism-based; settings: Puerto Rican, 120 h
In short: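 Juvenile S. mansoni (Puerto Rican strain) were perfused from CD1 mice 3 weeks post-infection and washed. They were cultured 6–8 per well in 200 µL DMEM with 2 mM glutamine, penicillin/streptomycin and 10% FCS at 37 °C, 5% CO2. Viability of individual worms was scored on day 5 after dosing (120 h).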

[2] = Concentration required to kill 50% HepG2 cells as detected by MTT staining; format: toxicity, cell-based; settings: homo sapiens, read-out: TC50 (the source's name)
[3] = Mean plasma concentration at 4h in Swiss albino male mice at […] per compound (administered orally in a mixture of 5 compounds to 3 mice) assessed by LCMS/MS.; format: ADME, organism-based; settings: mouse, po
[4] = Mean time to peak plasma concentration in Swiss albino male mice at […] per compound (administered orally in a mixture of 5 compounds to 3 mice) assessed by LCMS/MS.; format: ADME, organism-based; settings: mouse, po
Schistosoma mansoni [5] = experiment: Concentration required to kill 50% of 42 day old worms 5 days after drug treatment.; format: functional, organism-based; settings: Puerto Rican, 120 h
In short: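 Adult S. mansoni were perfused from CD1 mice 6 weeks post-infection and washed. They were cultured 3 pairs per well in 1 mL DMEM with 2 mM glutamine, penicillin/streptomycin and 10% FCS […] at 37 °C, 5% CO2. Viability of individual worms was scored on day 5 (120 h).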

[6] = Mean oral bioavailability in Swiss albino male mice at […] per compound (administered in a mixture of 5 compounds to 3 mice) assessed by LCMS/MS.; also: dose 2.5 mg/kg; format: ADME, organism-based; settings: male, Swiss albino, mouse, in vivo, read-out: Bioavailability
[7] = Mean AUC inf in Swiss albino male mice at 1 mg/kg per compound (administered iv in a mixture of 5 compounds to 3 mice) assessed by LCMS/MS.; format: ADME, organism-based; settings: male, Swiss albino, mouse, in vivo
In short: (§1)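 Male Swiss albino mice (~30 g), 3 per experiment, mostly dosed as mixtures of 5 compounds iv via the lateral tail vein. Vehicle: 10% DMSO/90% 50 mM Na2HPO4 with 0.5% Tween-80. Blood sampled at 5, 15, 30 min and 1, 2, 4, 8, 24 h. Plasma stored at −20 °C and quantified by LC-MS after acetonitrile precipitation.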

[8] = Mean observed clearance in Swiss albino male mice at 1 mg/kg per compound (administered iv in a mixture of 5 compounds to 3 mice) assessed by LCMS/MS.; format: ADME, organism-based; settings: male, Swiss albino, mouse, in vivo, read-out: Clearance (converted); in short: as §1
[9] = Mean plasma concentration at 24h in Swiss albino male mice at […] per compound (administered orally in a mixture of 5 compounds to 3 mice) assessed by LCMS/MS.; format: ADME, organism-based; settings: mouse, po
[10] = Mean volume of distribution at steady state in Swiss albino male mice at 1 mg/kg per compound (administered iv in a mixture of 5 compounds to 3 mice) assessed by LCMS/MS.; format: ADME, organism-based; settings: mouse, in vivo, read-out: Volume
In short: (§2)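 Male Swiss albino mice (~30 g), 3 per experiment, mostly dosed as mixtures of 5 compounds iv via the lateral tail vein. Vehicle: 10% DMSO/90% 50 mM Na2HPO4 with 0.5% Tween-80. Plasma stored at −20 °C and quantified by LC-MS after acetonitrile precipitation.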

[11] = Mean half-life in Swiss albino male mice at 1 mg/kg per compound (administered iv in a mixture of 5 compounds to 3 mice) assessed by LCMS/MS.; format: ADME, organism-based; settings: mouse, in vivo; in short: as §2

CS(=O)(=O)c1ccc(-c2cnc3ccc(-c4cccc(S(C)(=O)=O)c4)nn23)cc1
EC50 (Schistosoma mansoni [1]): 24.9 µM | CC50 [2]: 11.9 µM

Cn1cc(-c2cn3c(-c4ccc(O)cc4)cnc3cn2)cn1
EC50 (Schistosoma mansoni [1]): > 25 µM

COc1ccc(-c2cnc3cnc(-c4ccc(C(C)C)cc4)cn23)cc1
EC50 (Schistosoma mansoni [1]): > 25 µM

OCCn1cc(-c2cn3c(-c4ccc(O)cc4)cnc3cn2)cn1
EC50 (Schistosoma mansoni [1]): > 25 µM

CC(C)c1nn2cnc(-c3ccc(F)c(C(F)(F)F)c3)cc2c1-c1ccc2[nH]ncc2c1F
concentration at 4 h [3]: 332 ng/mL | Tmax [4]: 120 min

CC(C)Oc1cccc(-c2cn3c(-c4ccc5[nH]ncc5c4F)c(C(F)(F)F)nc3cn2)c1
EC50 (Schistosoma mansoni [5]): 0.0173 µM | EC50 (Schistosoma mansoni [1]): 0.0264 µM | CC50 [2]: 13.2 µM

Fc1ccc(-c2cn3c(-c4ccc5[nH]ncc5c4F)c(C4CC4)nc3cn2)cc1C(F)(F)C(F)(F)F
EC50 (Schistosoma mansoni [5]): 0.0232 µM | EC50 (Schistosoma mansoni [1]): 0.0368 µM

Cn1ccc(-c2cn3c(-c4ccc(O)cc4)cnc3cn2)n1
EC50 (Schistosoma mansoni [1]): > 25 µM

Oc1ccc(-c2cnc3cnc(-c4cnn(C5CCCC5)c4)cn23)cc1
EC50 (Schistosoma mansoni [1]): > 25 µM

CS(=O)(=O)Nc1cccc(-c2cn3c(-c4ccc(O)cc4)cnc3cn2)c1
EC50 (Schistosoma mansoni [1]): > 25 µM

Oc1ccc(-c2cnc3cnc(C4=COCCC4)cn23)cc1
bioavailability [6]: 0.01% | EC50 (Schistosoma mansoni [1]): > 25 µM | AUC(0-inf) [7]: 52.2 ng·h/mL | clearance [8]: 177 mL/min/kg | Tmax [4]: 0.6 min

Cc1nc2cnc(-c3ccc(F)c(S(F)(F)(F)(F)F)c3)cn2c1-c1ccc2[nH]ncc2c1F
EC50 (Schistosoma mansoni [5]): 0.0262 µM | EC50 (Schistosoma mansoni [1]): 0.077 µM

Oc1ccc(-c2cnc3cnc(-c4cccc(-c5ccn[nH]5)c4)cn23)cc1
EC50 (Schistosoma mansoni [1]): > 25 µM

CC(C)c1cccc(-c2cn3c(-c4ccc(OC(F)(F)F)cc4)cnc3cn2)c1
EC50 (Schistosoma mansoni [1]): > 25 µM

Cn1ncc2c(-c3cn4c(-c5ccc(O)cc5)cnc4cn3)cccc21
EC50 (Schistosoma mansoni [1]): 19 µM

Cn1cncc1-c1cn2c(-c3ccc(O)cc3)cnc2cn1
EC50 (Schistosoma mansoni [1]): > 25 µM

Cn1cccc(-c2cn3c(-c4ccc(O)cc4)cnc3cn2)c1=O
EC50 (Schistosoma mansoni [1]): > 25 µM

Cc1nc2cnc(-c3cccc(C(F)(F)F)c3)cn2c1-c1ccc(O)cc1
EC50 (Schistosoma mansoni [5]): < 0.615 µM | EC50 (Schistosoma mansoni [1]): 1.42 µM

CC(C)c1cc(-c2cn3c(-c4ccc5[nH]ncc5c4F)c(C(F)(F)F)nc3cn2)ccn1
EC50 (Schistosoma mansoni [5]): 0.037 µM | EC50 (Schistosoma mansoni [1]): 0.0917 µM | CC50 [2]: 9.53 µM

Oc1ccc(-c2cnc3cnc(-c4cnn(Cc5ccccc5)c4)cn23)cc1
EC50 (Schistosoma mansoni [1]): > 25 µM

Cc1c(-c2c(C(F)(F)F)nc3cnc(-c4ccc(F)c(C(F)(F)F)c4)cn23)ccc2[nH]ncc12
bioavailability [6]: 65.2% | concentration at 24 h [9]: 98.1 ng/mL | EC50 (Schistosoma mansoni [1]): 0.76 µM | AUC(0-inf) [7]: 2000 ng·h/mL | Vd [10]: 7.87 L/kg | half-life [11]: 1420 min | clearance [8]: 4.3 mL/min/kg | concentration at 4 h [3]: 250 ng/mL | Tmax [4]: 40 min

Cn1ncc2cc(-c3cn4c(-c5ccc(O)cc5)cnc4cn3)ccc21
EC50 (Schistosoma mansoni [1]): 21.4 µM

COc1cccc(-c2cn3c(-c4ccc(O)cc4)cnc3cn2)n1
EC50 (Schistosoma mansoni [1]): > 25 µM

Cn1nc(C(F)(F)F)cc1-c1cn2c(-c3ccc(O)cc3)cnc2cn1
EC50 (Schistosoma mansoni [1]): > 25 µM

CC(C)c1cc(-c2cn3c(-c4c(F)cc(O)cc4F)c(C4CC4)nc3cn2)ccc1F
EC50 (Schistosoma mansoni [5]): 0.00448 µM | EC50 (Schistosoma mansoni [1]): 0.00519 µM

Cn1cc(-c2cn3c(-c4ccc(O)cc4)cnc3cn2)ccc1=O
EC50 (Schistosoma mansoni [1]): > 25 µM

Cc1noc(C)c1-c1cn2c(-c3ccc(O)cc3)cnc2cn1
bioavailability [6]: 0.01% | EC50 (Schistosoma mansoni [1]): > 25 µM | AUC(0-inf) [7]: 61.2 ng·h/mL | Vd [10]: 0.493 L/kg | half-life [11]: 3.65 min | clearance [8]: 140 mL/min/kg | Tmax [4]: 0.6 min

NC(=O)c1cccc(-c2cn3c(-c4ccc(O)cc4)cnc3cn2)c1
EC50 (Schistosoma mansoni [1]): > 25 µM

Oc1ccc(-c2cnc3cnc(-c4ccnc(C(F)(F)F)c4)cn23)cc1
EC50 (Schistosoma mansoni [1]): > 25 µM

COc1c(O)cccc1-c1c(C(C)C)nc2cnc(-c3cccc(C(F)(F)F)c3)cn12
EC50 (Schistosoma mansoni [5]): 1.76 µM | EC50 (Schistosoma mansoni [1]): 1.32 µM

NC(=O)Cc1cccc(-c2cn3c(-c4ccc(O)cc4)cnc3cn2)c1
EC50 (Schistosoma mansoni [1]): > 25 µM
